# Laboratory results as given in ChEMBL document CHEMBL1124270, “Quinolone antibacterial agents. Synthesis and structure-activity relationships of 8-substituted quinoline-3-carboxylic acids and 1,8-naphthyridine-3-carboxylic acids” (1988).
# Assays:
# Format in all cases: functional
# Escherichia coli [1] = assay: Minimum inhibitory concentration against Escherichia coli vogel in vitro.
# Pseudomonas aeruginosa = assay: Minimum inhibitory concentration against Pseudomonas aeruginosa UI-18 in vitro.
# Streptococcus pneumoniae [2] = assay: In vivo potency against Streptococcus pneumoniae using mouse protection assay following s.c. administration.; details: sc, read-out: PD50
# Mus musculus [3] = assay: In vivo potency against Escherichia coli vogel using mouse protection assay when given perorally; details: po, read-out: PD50
# Mus musculus [4] = assay: In vivo potency against Escherichia coli vogel using mouse protection assay when given subcutaneously; details: sc, read-out: PD50
# Streptococcus pneumoniae [5] = assay: Minimum inhibitory concentration against Streptococcus pneumoniae SV-1 in vitro.
# Klebsiella pneumoniae = assay: Minimum inhibitory concentration against Klebsiella pneumoniae MGH-2 in vitro.
# Staphylococcus aureus [6] = assay: In vivo potency against Staphylococcus aureus using mouse protection assay following s.c. administration.; details: sc, read-out: PD50
# Streptococcus pneumoniae [7] = assay: In vivo potency against Streptococcus pneumoniae using mouse protection assay following p.o. administration.; details: po, read-out: PD50
# Staphylococcus aureus [8] = assay: In vivo potency against Staphylococcus aureus using mouse protection assay following p.o. administration.; details: po, read-out: PD50
# Staphylococcus aureus [9] = assay: Minimum inhibitory concentration against Staphylococcus aureus H228 in vitro.
# Enterobacter cloacae = assay: Minimum inhibitory concentration against Enterobacter cloacae HA 2646 in vitro.
# Streptococcus pyogenes = assay: (§1) Minimum inhibitory concentration against Streptococcus pyogenes C203 in vitro.
# Escherichia coli [10] = assay: Minimum concentration needed to produce linear DNA at an intensity relative to oxolinic at 10 ug/mL in Escherichia coli H560 in vitro.
# How it was run: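 DNA gyrase cleavage test, run as previously described: end point is the lowest drug level (µg/mL) that yields linear DNA at a band intensity matching oxolinic acid at 10 µg/mL. Values come from duplicate or triplicate experiments and are stated as accurate to ±50%.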
# Staphylococcus aureus [11] = assay: Minimum inhibitory concentration against Staphylococcus aureus UC-76 in vitro.
# Providencia rettgeri = assay: Minimum inhibitory concentration against Providencia rettgeri H1771 in vitro.
# Enterococcus faecalis = assay: Minimum inhibitory concentration against Streptococcus faecalis MGH-2 in vitro.
# Escherichia coli [12] = assay: Minimum inhibitory concentration against Escherichia coli H560 in vitro.
# Bacteria = assay: as §1
# Mus musculus [13] = assay: In vivo potency against Staphylococcus aureus using mouse protection assay when given orally; details: po, read-out: PD50
# Mus musculus [14] = assay: In vivo potency against Streptococcus pneumoniae using mouse protection assay when given orally; details: po, read-out: PD50
Structure (SMILES),MIC (Escherichia coli [1]),MIC (Pseudomonas aeruginosa),ED50 (Streptococcus pneumoniae [2]),ED50 (Mus musculus [3]),ED50 (Mus musculus [4]),MIC (Streptococcus pneumoniae [5]),MIC (Klebsiella pneumoniae),ED50 (Staphylococcus aureus [6]),ED50 (Streptococcus pneumoniae [7]),ED50 (Staphylococcus aureus [8]),MIC (Staphylococcus aureus [9]),MIC (Enterobacter cloacae),MIC (Streptococcus pyogenes),DNA cleavage conc (gyrase) (Escherichia coli [10]),MIC (Staphylococcus aureus [11]),MIC (Providencia rettgeri),MIC (Enterococcus faecalis),MIC (Escherichia coli [12]),further results
CN(C)CC1CCN(c2c(F)cc3c(=O)c(C(=O)O)cn(C4CC4)c3c2Cl)C1 (stereo not given),0.1 µg/mL,0.8 µg/mL,2 mg/kg,4 mg/kg,2 mg/kg,0.006 µg/mL,0.1 µg/mL,38 mg/kg,2 mg/kg,61 mg/kg,0.013 µg/mL,0.2 µg/mL,0.025 µg/mL,1 µg/mL,0.006 µg/mL,0.4 µg/mL,0.05 µg/mL,0.025 µg/mL,
CNCC1CCN(c2nc3c(cc2F)c(=O)c(C(=O)O)cn3C2CC2)C1 (stereo not given),0.1 µg/mL,0.8 µg/mL,11 mg/kg,3 mg/kg,1 mg/kg,0.025 µg/mL,0.2 µg/mL,1 mg/kg,27 mg/kg,3 mg/kg,0.2 µg/mL,0.2 µg/mL,,1 µg/mL,0.025 µg/mL,0.4 µg/mL,0.2 µg/mL,0.05 µg/mL,MIC (Bacteria): 0.05 µg/mL
NCC1CCN(c2c(F)cc3c(=O)c(C(=O)O)cn(C4CC4)c3c2F)C1 (stereo not given),0.025 µg/mL,0.2 µg/mL,,6 mg/kg,,0.006 µg/mL,0.05 µg/mL,,,,0.025 µg/mL,0.05 µg/mL,0.013 µg/mL,0.25 µg/mL,0.003 µg/mL,0.1 µg/mL,0.013 µg/mL,0.006 µg/mL,ED50 (Mus musculus [13]): 78 mg/kg; ED50 (Mus musculus [14]): 10 mg/kg
Cl.NC1CCN(c2c(F)cc3c(=O)c(C(=O)O)cn(C4CC4)c3c2F)C1 (stereo not given),0.013 µg/mL,0.1 µg/mL,6 mg/kg,1 mg/kg,0.2 mg/kg,0.05 µg/mL,0.025 µg/mL,3 mg/kg,15 mg/kg,7 mg/kg,0.05 µg/mL,0.025 µg/mL,0.05 µg/mL,0.1 µg/mL,0.025 µg/mL,0.05 µg/mL,0.05 µg/mL,0.006 µg/mL,
O=C(O)c1cn(C2CC2)c2cc(N3CCNCC3)c(F)cc2c1=O [CIPROFLOXACIN],,0.4 µg/mL,19 mg/kg,1 mg/kg,0.3 mg/kg,1.6 µg/mL,0.1 µg/mL,5 mg/kg,> 100 mg/kg,25 mg/kg,3.1 µg/mL,,0.8 µg/mL,,0.2 µg/mL,0.1 µg/mL,0.8 µg/mL,0.025 µg/mL,
CC(C)NCC1CCN(c2c(F)cc3c(=O)c(C(=O)O)cn(C4CC4)c3c2F)C1 (stereo not given),0.1 µg/mL,1.6 µg/mL,2 mg/kg,6 mg/kg,1 mg/kg,0.05 µg/mL,0.2 µg/mL,12 mg/kg,7 mg/kg,42 mg/kg,0.05 µg/mL,0.2 µg/mL,0.05 µg/mL,2.8 µg/mL,0.013 µg/mL,0.4 µg/mL,0.025 µg/mL,0.05 µg/mL,
Cl.NC1CCN(c2c(F)cc3c(=O)c(C(=O)O)cn(C4CC4)c3c2Cl)C1 (stereo not given) [CLINAFLOXACIN HYDROCHLORIDE],0.013 µg/mL,0.05 µg/mL,4 mg/kg,3 mg/kg,0.6 mg/kg,0.05 µg/mL,0.025 µg/mL,5 mg/kg,10 mg/kg,13 mg/kg,0.05 µg/mL,0.025 µg/mL,0.05 µg/mL,0.5 µg/mL,0.013 µg/mL,0.025 µg/mL,0.05 µg/mL,0.006 µg/mL,
CN(C)CC1CCN(c2cc3c(cc2F)c(=O)c(C(=O)O)cn3C2CC2)C1 (stereo not given),0.1 µg/mL,1.6 µg/mL,9 mg/kg,4 mg/kg,2 mg/kg,0.1 µg/mL,0.2 µg/mL,26 mg/kg,18 mg/kg,47 mg/kg,0.1 µg/mL,0.1 µg/mL,0.2 µg/mL,0.75 µg/mL,0.1 µg/mL,0.4 µg/mL,0.2 µg/mL,0.1 µg/mL,
Cl.Cl.NC1CCN(c2cc3c(cc2F)c(=O)c(C(=O)O)cn3C2CC2)C1 (stereo not given),0.025 µg/mL,0.1 µg/mL,4 mg/kg,3 mg/kg,0.5 mg/kg,0.05 µg/mL,0.1 µg/mL,,43 mg/kg,49.5 mg/kg,0.1 µg/mL,0.025 µg/mL,0.1 µg/mL,0.1 µg/mL,0.025 µg/mL,0.1 µg/mL,0.1 µg/mL,0.006 µg/mL,
